Laboratory results from ChEMBL document CHEMBL4152350, “A new multifunctional hydroxytyrosol-clofibrate with hypolipidemic, antioxidant, and hepatoprotective effects” (Bioorg Med Chem Lett, 2018).
Calls of active or inactive are those of the source. The calls are words filed in the database; no cut-off is given here.

Legend:
[1] = Antioxidant activity assessed as DPPH radical scavenging activity after 30 mins; format: functional
[2] = system: Mus musculus; assay: Hepatoprotective activity in ICR mouse assessed as liver weight at 240 umol/kg/day administered po for 2 months (reference value: 1.49 +/- 0.42 g); format: functional
[3] = system: Mus musculus; assay: Hepatoprotective activity in ICR mouse assessed as liver coefficient at 240 umol/kg/day administered po for 2 months (reference value: 40.50 +/- 0.71 mg/g); format: functional
[4] = system: Mus musculus; assay: Toxicity in ICR mouse assessed as body weight at 240 umol/kg/day administered po for 2 months (reference value: 36.8 +/- 0.70 g); format: organism-based; conditions: in vivo
[5] = system: Mus musculus; assay: Hypolipidemic activity in Triton WR 1339-induced acute hyperlipidemic ICR mouse model assessed as decrease in plasma triglyceride levels at 240 umol/kg, ig for one week followed by Triton WR 1339 challenge on day 6 measured after 24 hrs; format: functional; parameters: scale not given: the % may be the effect or the level left
In short: (§1)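 Acute hyperlipidemia was induced with Triton WR 1339 in mice given 240 µmol/kg intragastrically for 7 days. Plasma TG and TC are expressed as percent reduction, and plasma MDA in nmol/mL. Data are mean ± SEM, n=8, compared against the blank and model groups.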

[6] = system: Mus musculus; assay: Hypolipidemic activity in Triton WR 1339-induced acute hyperlipidemic ICR mouse model assessed as decrease in total cholesterol levels in plasma at 240 umol/kg, ig for one week followed by Triton WR 1339 challenge on day 6 measured after 24 hrs; format: functional; parameters: scale not given: the % may be the effect or the level left; in short: as §1
[7] = system: Mus musculus; assay: Hypolipidemic activity in Triton WR 1339-induced acute hyperlipidemic ICR mouse model assessed as decrease in malonaldehyde levels in plasma at 240 umol/kg, ig for one week followed by Triton WR 1339 challenge on day 6 measured after 24 hrs; format: functional; parameters: scale not given: the % may be the effect or the level left; in short: as §1
[8] = Antioxidant activity assessed as hydroxyl radical scavenging activity after 60 mins; format: functional
[9] = system: Mus musculus; assay: Hepatoprotective activity in ICR mouse assessed as serum AST levels at 240 umol/kg/day administered po for 2 months (reference value: 107.25 +/- 2.77 U/L); format: functional
[10] = system: Mus musculus; assay: Hepatoprotective activity in ICR mouse assessed as serum ALT levels at 240 umol/kg/day administered po for 2 months (reference value: 36.25 +/- 1.08 U/L); format: functional
[11] = system: Mus musculus; assay: Hepatoprotective activity in ICR mouse assessed as serum APK levels per 100 ml at 240 umol/kg/day administered po for 2 months (reference value: 20.02 +/- 0.61 U); format: functional
[12] = system: Mus musculus; assay: Hepatoprotective activity in ICR mouse assessed as serum TBIL levels at 240 umol/kg/day administered po for 2 months (reference value: 0.63 +/- 0.09 microM); format: functional
[13] = system: Mus musculus; assay: Antioxidant activity in ICR mouse assessed as serum SOD levels at 240 umol/kg/day administered po for 2 months (reference value: 337.64 +/- 4.82 U/ml); format: functional
In short: (§2)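 Male ICR mice (20.0 ± 2.0 g) received 240 µmol/kg/day; normal controls got an equal volume of vehicle. Commercial kits measured serum SOD, CAT and MDA and hepatic GSH and GSSG, with the GSH/GSSG ratio calculated. Groups were compared with normal and CF groups.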

[14] = system: Mus musculus; assay: Antioxidant activity in ICR mouse assessed as serum MDA levels at 240 umol/kg/day administered po for 2 months (reference value: 6 +/- 0.20 microM); format: functional; in short: as §2
[15] = system: Mus musculus; assay: Antioxidant activity in ICR mouse assessed as serum CAT levels at 240 umol/kg/day administered po for 2 months (reference value: 2.83 +/- 0.22 U/ml); format: functional; in short: as §2
[16] = system: Mus musculus; assay: Antioxidant activity in ICR mouse assessed as hepatic GSH levels at 240 umol/kg/day administered po for 2 months (reference value: 43.38 +/- 4.59 microM); format: functional; in short: as §2
[17] = system: Mus musculus; assay: Antioxidant activity in ICR mouse assessed as hepatic GSSG levels at 240 umol/kg/day administered po for 2 months (reference value: 2.91 +/- 0.31 microM); format: functional; in short: as §2
[18] = system: Mus musculus; assay: Antioxidant activity in ICR mouse assessed as hepatic GSH to GSSG ratio at 240 umol/kg/day administered po for 2 months (reference value: 16.4 +/- 2.34); format: functional; in short: as §2
[19] = system: Mus musculus; assay: Hepatoprotective activity in ICR mouse assessed as hepatocyte hyperplasia at 240 umol/kg/day administered po for 2 months by histopathological analysis; format: functional, organism-based
In short: (§3)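 Liver slices from male ICR mice (20.0 ± 2.0 g) were examined histopathologically after 240 µmol/kg/day dosing; normal controls received the same volume of vehicle.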

[20] = system: Mus musculus; assay: Hepatoprotective activity in ICR mouse assessed as hypertrophy at 240 umol/kg/day administered po for 2 months by histopathological analysis; format: functional, organism-based; in short: as §3
[21] = system: Mus musculus; assay: Hepatoprotective activity in ICR mouse assessed as midzonal mitosis at 240 umol/kg/day administered po for 2 months by histopathological analysis; format: functional, organism-based; in short: as §3
[22] = system: Mus musculus; assay: Hepatoprotective activity in ICR mouse assessed as centrilobular hypertrophy at 240 umol/kg/day administered po for 2 months by histopathological analysis; format: functional, organism-based; in short: as §3

Row | Compound | Activity [1] | Activity [2] [g] | Activity [3] [mg/g] | Activity [4] [g] | Activity [5] [%] | Activity [6] [%] | Activity [7] [%] | Activity [8] | Activity [9] [U/L] | Activity [10] [U/L] | Activity [11] [U] | Activity [12] [µM] | Activity [13] [U/ml] | Activity [14] [µM] | Activity [15] [U/ml] | Activity [16] [µM] | Activity [17] [µM] | Ratio [18] | Activity [19] | Activity [20] | also measured
1 | CCOC(=O)C(C)(C)Oc1ccc(Cl)cc1 [CLOFIBRATE] | inactive | 1.77 | 52.12 | 33.8 | 24 | 23 | 14 | inactive | 157.5 | 63.13 | 28.64 | 13.09 | 228.32 | 7.79 | 3.86 | 11.6 | 6.24 | 2.1 | inactive | inactive | Activity [21]: inactive; Activity [22]: inactive
2 | CC(C)(Oc1ccc(Cl)cc1)C(=O)OCCc1ccc(O)c(O)c1 | Active | 1.48 | 44.17 | 33.4 | 30 | 33 | 29 | Active | 121.37 | 39.75 | 17.57 | 0.95 | 275.2 | 6.44 | 2.04 | 22.87 | 4.85 | 4.1 | Active | Active | Activity [21]: Active; Activity [22]: Active
